Test results reported in ChEMBL document CHEMBL2311271 (Eur J Med Chem, 2013).

What was measured:
[1] = Cytotoxicity against human Blu-87 cells by MTT assay; type: functional, cell-based
Method in brief: (§1)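 Cells grown in RPMI-1640 with 10% fetal calf serum plus penicillin and streptomycin, 37 °C, 5% CO₂. Compounds in DMSO, final ≤2% (v/v), tested in 96-well cultures with MTT staining. IC₅₀ = concentration cutting optical density 50% versus untreated cells; three replicate wells per point; mean of three independent determinations.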

[2] = tested on: U-251; experiment: Cytotoxicity against human U251 cells by MTT assay; type: functional, cell-based; method in brief: as §1
[3] = tested on: Lewis lung carcinoma cell line; experiment: Antitumor activity against mouse LLC cells xenografted in mouse assessed as tumor inhibition at 2.5 mg/kg, ip qd for 7 days measured every 3 days for 21 days; type: functional; conditions: route intraperitoneal
[4] = tested on: Mus musculus; experiment: Neurotoxicity in ip dosed C57BL/6 mouse assessed as tremble, twitch, jumping and supination response; type: toxicity, organism-based; conditions: in vivo
Method in brief: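 C57BL/6 mice (9–12 weeks, 18–22 g), fasted overnight with water, dosed i.p. with 1.0–500 mg/kg in 0.5% CMC-Na; 10 per group (5 male, 5 female). Watched continuously 2 h for tremor, twitch, jumping, supination and other behavior, then intermittently to 24 h and occasionally to 14 days; killed day 14, with heart, liver and kidneys inspected.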

[5] = tested on: A549; experiment: Cytotoxicity against human A549 cells by MTT assay; type: functional, cell-based; method in brief: as §1
[6] = tested on: CWR22R; experiment: Cytotoxicity against human 22Rv1 cells by MTT assay; type: functional, cell-based; method in brief: as §1
[7] = Acute toxicity in ip dosed C57BL/6 mouse measured up to 14 days; type: organism-based; conditions: in vivo
Method in brief: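 Healthy C57BL/6 mice (9–12 weeks, 18–22 g), fasted overnight, 10 per group (5 male, 5 female). Single i.p. dose, 1.0 to 500 mg/kg in 0.5% CMC-Na. Watched continuously for 2 h, intermittently over 24 h, then occasionally to day 14 for behaviour, deaths and delayed effects. Heart, liver and kidneys inspected at necropsy. LD50 derived graphically.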

[8] = tested on: KB; experiment: Cytotoxicity against human KB cells by MTT assay; type: functional, cell-based; method in brief: as §1
[9] = Antitumor activity against mouse Sarcoma 180 cells xenografted in mouse assessed as tumor inhibition at 2.5 mg/kg, ip qd for 7 days measured every 3 days for 21 days; type: functional; conditions: Sarcoma-180, ip, route intraperitoneal
[10] = tested on: 769-P; experiment: Cytotoxicity against human 769-P cells by MTT assay; type: functional, cell-based; method in brief: as §1
[11] = tested on: A-375; experiment: Cytotoxicity against human A375 cells by MTT assay; type: functional, cell-based; method in brief: as §1
[12] = tested on: 786-0; experiment: Cytotoxicity against human 786-0 cells by MTT assay; type: functional, cell-based; method in brief: as §1
[13] = tested on: OS-RC-2; experiment: Cytotoxicity against human OS-RC2 cells by MTT assay; type: functional, cell-based; method in brief: as §1
[14] = tested on: HT-29; experiment: Cytotoxicity against human HT-29 cells by MTT assay; type: functional, cell-based; method in brief: as §1
[15] = tested on: SCaBER; experiment: Cytotoxicity against human SCaBER cells by MTT assay; type: functional, cell-based; method in brief: as §1
[16] = tested on: Bel-7402; experiment: Cytotoxicity against human Bel7402 cells by MTT assay; type: functional, cell-based; method in brief: as §1
[17] = tested on: HepG2; experiment: Cytotoxicity against human HepG2 cells by MTT assay; type: functional, cell-based; method in brief: as §1
[18] = tested on: HeLa; experiment: Cytotoxicity against human HeLa cells by MTT assay; type: functional, cell-based; method in brief: as §1
[19] = tested on: BGC-823; experiment: Cytotoxicity against human BGC823 cells by MTT assay; type: functional, cell-based; method in brief: as §1
[20] = tested on: MCF7; experiment: Cytotoxicity against human MCF7 cells by MTT assay; type: functional, cell-based; method in brief: as §1
[21] = tested on: Lewis lung carcinoma cell line; experiment: Antitumor activity against mouse LLC cells xenografted in mouse assessed as tumor inhibition at 40 mg/kg, ip qd for 7 days measured every 3 days for 21 days; type: functional; conditions: route intraperitoneal
[22] = Antitumor activity against mouse Sarcoma 180 cells xenografted in mouse assessed as tumor inhibition at 40 mg/kg, ip qd for 7 days measured every 3 days for 21 days; type: functional; conditions: Sarcoma-180, ip, route intraperitoneal

| Compound | IC50 [1] | IC50 [2] | Activity [4] | IC50 [5] | IC50 [6] | LD50 at 336 h [7] | IC50 [8] | IC50 [10] | IC50 [11] | IC50 [12] | IC50 [13] | IC50 [14] | IC50 [15] | IC50 [16] | IC50 [17] | IC50 [18] | IC50 [19] | IC50 [20] | other results |
| --- | --- | --- | --- | --- | --- | --- | --- | --- | --- | --- | --- | --- | --- | --- | --- | --- | --- | --- | --- |
| CCn1c2cc(OCc3c(F)c(F)c(F)c(F)c3F)ccc2c2cc[n+](Cc3ccccc3)c(C)c21.[Br-] | 17.7 µM | 6.6 µM | Non-toxic | 1.8 µM | < 1.4 µM | 12.5 mg/kg | 13.8 µM | 13 µM | 3.8 µM | 2.9 µM | 1.8 µM | 1.6 µM | 6.8 µM |  |  |  |  |  | inhibition in vivo at 2.5 mg/kg [3]: 23.7%; inhibition in vivo at 2.5 mg/kg [9]: 36.9% |
| CCCCCCCCOc1ccc2c3cc[n+](Cc4ccccc4)c(C)c3n(CCCc3ccccc3)c2c1 | 1.9 µM | 2.9 µM |  | 1.6 µM | < 1.5 µM |  | < 1.5 µM | 1.8 µM | < 1.5 µM | < 1.5 µM | 1.7 µM | 3.4 µM | 6.1 µM |  |  |  |  |  |  |
| CCn1c2cc(OCC(C)C)ccc2c2cc[n+](Cc3ccccc3)c(C)c21.[Br-] | 25.9 µM | 17.3 µM | Non-toxic | 11.6 µM |  | 12.5 mg/kg | < 1.7 µM | 5.2 µM | 7.8 µM | 8.5 µM | 10.6 µM | 4 µM | 34.1 µM | 3.2 µM | 9.6 µM | 4.9 µM | 10.6 µM | 11.1 µM | inhibition in vivo at 2.5 mg/kg [3]: 30%; inhibition in vivo at 2.5 mg/kg [9]: 44.2% |
| CCCCn1c2cc(OCC(C)C)ccc2c2cc[n+](Cc3ccccc3)c(C)c21 | 12.3 µM | 12.1 µM |  | 3.8 µM | 6.7 µM |  | 2 µM | 4.6 µM | 4.2 µM | 2.5 µM | 3.2 µM | 3.1 µM | 18.2 µM | 2.7 µM | 4.2 µM | 3.9 µM | 4.6 µM | 10.4 µM |  |
| CCCCCCCCOc1ccc2c3cc[n+](Cc4ccccc4)c(C)c3n(CCCC)c2c1 | 2 µM | 2 µM |  | < 1.5 µM | 2.9 µM |  | < 1.5 µM | < 1.5 µM | < 1.5 µM | < 1.5 µM | < 1.5 µM | 3.2 µM | 4.6 µM | 0.86 µM | 2.7 µM | 4 µM | 3.7 µM | 4.1 µM |  |
| CCCCn1c2cc(OCc3ccccc3)ccc2c2cc[n+](Cc3ccccc3)c(C)c21 | 4.6 µM | 5.5 µM |  | 4.4 µM | 2.1 µM |  | 4 µM | 20 µM | 4 µM | < 1.5 µM | 3.6 µM | 3.7 µM | 8.5 µM | 3.6 µM | 2.7 µM | 2.2 µM | 21.4 µM | 15.7 µM |  |
| Cc1c2c(cc[n+]1Cc1ccccc1)c1ccc(OCC(C)C)cc1n2CC(C)C | 5.2 µM | 4.5 µM |  | 4.3 µM | 2.6 µM |  | < 1.5 µM | < 1.5 µM | 3.9 µM | 3.4 µM | 8.3 µM | 4.2 µM | 12.8 µM | 4.3 µM | 5.7 µM | 2.1 µM | 5.4 µM | 2.9 µM |  |
| CCCCCCCCCCOc1ccc2c3cc[n+](Cc4ccccc4)c(C)c3n(CC(C)C)c2c1 | 3.2 µM | 1.5 µM |  | < 1.5 µM | < 1.5 µM |  | < 1.5 µM | < 1.5 µM | < 1.5 µM | 1.9 µM | 4 µM | 1.7 µM | 7.8 µM | 5.8 µM | 2.4 µM | 1.6 µM | 2 µM | 1.8 µM |  |
| Cc1c2c(cc[n+]1Cc1ccccc1)c1ccc(OCCCc3ccccc3)cc1n2CC(C)C | 3.8 µM | 2.5 µM |  | < 1.5 µM | 2.8 µM |  | < 1.5 µM | 3.7 µM | < 1.5 µM | 2.3 µM | 3.5 µM | 4.9 µM | 3.6 µM | 1.3 µM | 4 µM | 1.4 µM | 2.5 µM | 9.2 µM |  |
| CCCCOc1ccc2c3cc[n+](Cc4ccccc4)c(C)c3n(CCCc3ccccc3)c2c1 | 4.4 µM | 3.7 µM |  | < 1.5 µM | 3.4 µM |  | < 1.5 µM | 2.9 µM | 1.5 µM | 2.6 µM | 6.8 µM | 3.4 µM | 4.7 µM | 2.5 µM | 4.1 µM | 3.9 µM | 4.1 µM | 3.8 µM |  |
| CCn1c2cc(OCC(C)C)ccc2c2ccnc(C)c21 | 14.2 µM | 44.6 µM | Non-toxic | 30.3 µM |  | 200 mg/kg | 20.3 µM | 27 µM |  | 24.3 µM | 32 µM | 16.9 µM | 16.4 µM | 21.9 µM | 20.8 µM | 23.3 µM | 29.8 µM | 13.2 µM | inhibition in vivo at 40 mg/kg [21]: 20.8%; inhibition in vivo at 40 mg/kg [22]: 27.8% |
| CCn1c2cc(OCCCc3ccccc3)ccc2c2ccnc(C)c21 | 16.7 µM | 28 µM | Non-toxic | 22.6 µM |  | 200 mg/kg | 22.6 µM | 22.6 µM | 19.7 µM | 13.2 µM |  | 11.8 µM | 6.5 µM | 13.5 µM | 11.4 µM | 30.2 µM | 11.9 µM | > 100 µM | inhibition in vivo at 40 mg/kg [21]: 21.7%; inhibition in vivo at 40 mg/kg [22]: 26% |
